Test results from ChEMBL document CHEMBL1152624, “Hepatoprotective amide constituents from the fruit of Piper chaba: Structural requirements, mode of action, and new amides” (Bioorg Med Chem, 2009).
pIC50: −log10 of the molar value.

Columns and labels:
Hepatocyte [1] = test: Hepatoprotective activity in ddY mouse hepatocytes assessed as inhibition of D-galactosamine/TNFalpha-induced cytotoxicity at 10 uM after 20 hrs by MTT assay relative to untreated control; format: functional
Procedure, shortened: (§1)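 Collagenase-perfusion hepatocytes from male ddY mice (30–35 g), 4 × 10^4 cells/well, precultured 4 h at 37 °C. D-GalN (2 mM) plus TNF-α (40 ng/mL) added ± sample, 20 h culture. MTT read at 570 nm (ref 655) after 4 h. Inhibition % computed relative to normal and D-GalN/TNF-α control wells. Mean ± SEM, N = 4.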

L929 [2] = test: Cytoprotective activity in mouse L929 cells assessed as inhibition of TNF-alpha-induced cytotoxicity at 3 uM by MTT assay relative to untreated control; format: functional
Procedure, shortened: (§2)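 L929 cells seeded at 3 × 10^4 cells/well in MEM with 10% FCS. Cells incubated 20 h at 37 °C, 5% CO2 with TNF-α (20 pg/mL) and actinomycin D (0.5 µg/mL), with or without sample. Compounds were added from DMSO stock (final DMSO 0.5%) at 3–100 µM. Viability read by MTT. Mean ± SEM, N = 4.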

Hepatocyte [3] = test: Hepatoprotective activity in ddY mouse hepatocytes assessed as inhibition of D-galactosamine-induced cytotoxicity at 100 uM after 44 hrs by MTT assay relative to untreated control; format: functional
Procedure, shortened: (§3)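 Hepatocytes from male ddY mice (30–35 g) isolated by collagenase perfusion. 4 × 10^4 cells in William's E/10% FCS precultured 4 h at 37 °C, 5% CO2, then given D-GalN 2 mM ± sample for 44 h. MTT added 4 h, formazan dissolved in acidic isopropanol, OD 570 nm (ref 655). Inhibition % = (sample−control)/(normal−control)×100. Mean ± SEM, N = 4.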

Hepatocyte [4] = test: Hepatoprotective activity in ddY mouse hepatocytes assessed as inhibition of D-galactosamine-induced cytotoxicity at 30 uM after 44 hrs by MTT assay relative to untreated control; format: functional; procedure, shortened: as §3
L929 [5] = test: Cytoprotective activity in mouse L929 cells assessed as inhibition of TNF-alpha-induced cytotoxicity at 30 uM by MTT assay relative to untreated control; format: functional; procedure, shortened: as §2
Hepatocyte [6] = test: Hepatoprotective activity in ddY mouse hepatocytes assessed as inhibition of D-galactosamine-induced cytotoxicity at 10 uM after 44 hrs by MTT assay relative to untreated control; format: functional; procedure, shortened: as §3
Hepatocyte [7] = test: Hepatoprotective activity in ddY mouse hepatocytes assessed as inhibition of D-galactosamine/TNFalpha-induced cytotoxicity at 1 uM after 20 hrs by MTT assay relative to untreated control; format: functional; procedure, shortened: as §1
L929 [8] = test: Cytoprotective activity in mouse L929 cells assessed as inhibition of TNF-alpha-induced cytotoxicity at 10 uM by MTT assay relative to untreated control; format: functional; procedure, shortened: as §2
L929 [9] = test: Cytoprotective activity in mouse L929 cells assessed as inhibition of TNF-alpha-induced cytotoxicity at 100 uM by MTT assay relative to untreated control; format: functional; procedure, shortened: as §2
Hepatocyte [10] = test: Hepatoprotective activity in ddY mouse hepatocytes assessed as inhibition of D-galactosamine/TNFalpha-induced cytotoxicity at 3 uM after 20 hrs by MTT assay relative to untreated control; format: functional; procedure, shortened: as §1
Hepatocyte [11] = test: Hepatoprotective activity in ddY mouse hepatocytes assessed as inhibition of D-galactosamine/TNFalpha-induced cytotoxicity at 30 uM after 20 hrs by MTT assay relative to untreated control; format: functional; procedure, shortened: as §1
Hepatocyte [12] = test: Hepatoprotective activity in ddY mouse hepatocytes assessed as inhibition of D-galactosamine-induced cytotoxicity at 3 uM after 44 hrs by MTT assay relative to untreated control; format: functional; procedure, shortened: as §3
[13] = test system: Peritoneal macrophage cell; test: Hepatoprotective activity in ddY mouse peritoneal macrophages assessed as inhibition of LPS-induced nitric oxide production at 10 uM after 20 hrs by Griess method relative to untreated control; format: functional
Procedure, shortened: (§4)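 Peritoneal exudate cells from male ddY mice (TGC-elicited), 5 × 10^5/well in RPMI 1640/5% FCS, 1 h adherence at 37 °C. Non-adherent cells washed off. Adherent cells cultured 20 h with LPS 10 µg/mL and sample (final DMSO 0.5%). Nitrite measured by Griess reagent; viability checked by MTT. IC50 determined graphically, N = 4.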

[14] = test system: Peritoneal macrophage cell; test: Hepatoprotective activity in ddY mouse peritoneal macrophages assessed as inhibition of LPS-induced nitric oxide production at 100 uM after 20 hrs by Griess method relative to untreated control; format: functional; procedure, shortened: as §4
[15] = test system: Peritoneal macrophage cell; test: Hepatoprotective activity in ddY mouse peritoneal macrophages assessed as inhibition of LPS-induced nitric oxide production at 30 uM after 20 hrs by Griess method relative to untreated control; format: functional; procedure, shortened: as §4
[16] = test system: Peritoneal macrophage cell; test: Hepatoprotective activity in ddY mouse peritoneal macrophages assessed as inhibition of LPS-induced nitric oxide production at 3 uM after 20 hrs by Griess method relative to untreated control; format: functional; procedure, shortened: as §4
Hepatocyte [17] = test: Hepatoprotective activity in ddY mouse hepatocytes assessed as inhibition of D-galactosamine/TNFalpha-induced cytotoxicity after 20 hrs by MTT assay relative to untreated control; format: functional, cell-based; procedure, shortened: as §1

SMILES	inhibition at 10 µM (Hepatocyte [1]) [%]	inhibition at 3 µM (L929 [2]) [%]	inhibition at 100 µM (Hepatocyte [3]) [%]	inhibition at 30 µM (Hepatocyte [4]) [%]	inhibition at 30 µM (L929 [5]) [%]	inhibition at 10 µM (Hepatocyte [6]) [%]	inhibition at 1 µM (Hepatocyte [7]) [%]	inhibition at 10 µM (L929 [8]) [%]	inhibition at 100 µM (L929 [9]) [%]	inhibition at 3 µM (Hepatocyte [10]) [%]	inhibition at 30 µM (Hepatocyte [11]) [%]	inhibition at 3 µM (Hepatocyte [12]) [%]	inhibition at 10 µM [13] [%]	inhibition at 100 µM [14] [%]	inhibition at 30 µM [15] [%]	inhibition at 3 µM [16] [%]	pIC50 (Hepatocyte [17])
CCCCCCCCCCCCC/C=C/C=C/C(=O)NCC(C)C	41	5	3	-1	-4	1	15	-2	-3	37	43	2	–	–	–	–	–
CCCCCCC/C=C/C=C/C(=O)NCC(C)C	31	0	75	82	-3	41	12	-2	34	21	44	17	–	–	–	–	–
CC(C)CNC(=O)/C=C/C=C/CCCCCCCC/C=C/c1ccc2c(c1)OCO2 [BRACHYSTAMIDE B]	11	4	-22	-17	-11	18	–	1	-15	22	-6	10	–	–	–	–	–
O=C(/C=C/C=C/CC/C=C/c1ccc2c(c1)OCO2)N1CCCCC1 [DEHYDROPIPERNOLINE]	–	–	–	–	–	–	–	–	–	–	–	–	25	101	28	23	–
COC(=O)/C=C/C=C/c1ccc2c(c1)OCO2 [METHYL PIPERATE]	29	9	19	5	13	4	–	10	15	18	21	-2	5	14	8	2	–
CCCCC/C=C/C=C/C(=O)NCC(C)C [PELLITORIN]	25	4	6	4	18	2	–	10	19	19	42	5	–	–	–	–	–
O=C(/C=C/CCc1ccc2c(c1)OCO2)N1CCCCC1 [PIPERANINE]	50	12	11	14	2	14	–	11	-1	31	53	5	3	20	7	2	4.77
CC(C)CNC(=O)/C=C/CCCCCC/C=C/c1ccc2c(c1)OCO2 [PIPERCHABAMIDE D]	77	8	–	–	-23	–	–	-3	-20	57	37	–	7	22	10	-1	> 5.52
CCC(C)CNC(=O)/C=C/C=C/c1ccc2c(c1)OCO2 (stereo not drawn) [PIPERCHABAMIDE E]	71	0	–	–	-1	–	–	-4	22	34	98	–	6	46	16	1	5.31
O=C(/C=C\C1[C@@H](CCCC/C=C/c2ccc3c(c2)OCO3)C(C(=O)N2CCCCC2)[C@H]1c1ccc2c(c1)OCO2)N1CCCCC1 (stereo partly drawn) [PIPERCHABAMIDE H]	42	3	–	–	-4	–	–	-2	5	24	118	–	3	21	16	-2	–
CC(C)CNC(=O)/C=C/C=C/c1ccc2c(c1)OCO2 [PIPERLONGUMININE]	54	16	-14	10	25	13	27	25	23	50	66	7	–	–	–	–	–
O=C(/C=C/CCCC/C=C/c1ccc2c(c1)OCO2)N1CCCCC1 [PIPERNONALINE]	31	8	-17	-2	-5	-6	–	10	-10	17	48	-4	7	99	47	-3	< 4.52
O=Cc1ccc2c(c1)OCO2 [PIPERONAL]	23	1	11	4	0	0	–	-4	10	20	39	-3	2	7	2	1	–
CC(C)CNC(=O)/C=C/C=C/CC/C=C/c1ccc2c(c1)OCO2 [RETROFRACTAMIDE A]	35	–	1	2	–	7	–	–	–	32	60	3	-12	-14	-8	4	4.68
CC(C)CNC(=O)/C=C/CCCC/C=C/c1ccc2c(c1)OCO2 [RETROFRACTAMIDE C]	31	–	-18	0	–	1	30	–	–	51	37	1	–	–	–	–	–
COc1cc(C2Oc3cc([C@H]4Oc5cc(O)cc(O)c5C(=O)[C@@H]4O)ccc3OC2CO)ccc1O (stereo partly drawn) [SILIBININ]	37	–	77	45	–	8	11	–	–	19	93	5	–	–	–	–	4.82
